# Experiments:
# Candida albicans [1] = test: Antifungal activity against fluconazole-susceptible Candida albicans assessed as growth inhibition measured after 24 hrs by CLSI protocol based broth microdilution method; format: functional
# Summary of the method: (§1)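 C. albicans clinical isolates were tested: 8 fluconazole-susceptible and 3 fluconazole-resistant. Isolates were called resistant at a fluconazole MIC ≥8 μg/mL, per CLSI 2012 interpretive guidelines. Compounds were diluted to test concentrations in 1% DMSO, which served as the negative control. Fluconazole was the positive control. Values are means per group.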
# Candida albicans [2] = test: Antifungal activity against fluconazole-resistant Candida albicans assessed as growth inhibition measured after 24 hrs by CLSI protocol based broth microdilution method; format: functional; summary of the method: as §1
# Candida albicans [3] = test: Fungicidal activity against fluconazole-susceptible Candida albicans assessed as growth inhibition by sub-culturing on Agar plate and incubated for 24 to 48 hrs; format: functional; summary of the method: as §1
# Candida albicans [4] = test: Fungicidal activity against fluconazole-resistant Candida albicans assessed as growth inhibition by sub-culturing on Agar plate and incubated for 24 to 48 hrs; format: functional; summary of the method: as §1
# Candida albicans [5] = test: Antifungal activity against Candida albicans SC5314 assessed as effect on fungal cell viability by measuring live cells at MIC measured after 3 hrs by Muse cell analyzer (reference value: 98.6 %); format: functional
# Candida albicans [6] = test: Antifungal activity against Candida albicans SC5314 assessed as effect on fungal cell viability by measuring dead cells at MIC measured after 3 hrs by Muse cell analyzer (reference value: 1.4 %); format: functional
# Summary of the method: (§2)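 Candida albicans SC5314 cells at a density of 1 × 107 were exposed to each compound at its MIC. Live and dead cells were counted with the Muse Count & Viability kit. Untreated cells were the negative control and heat-killed cells the positive control. A cell size index was run in the same assay to separate cells from debris and non-nucleated cells.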
# Candida albicans [7] = test: Induction of apoptosis in Candida albicans SC5314 protoplasts assessed as necrotic cells at 1/2 MIC measured after 3 hrs by Annexin V-FITC/propidium iodide staining based flow cytometry (reference value: 0.15 +/- 0.03 %); format: functional
# Candida albicans [8] = test: Induction of apoptosis in Candida albicans SC5314 protoplasts assessed as late apoptotic cells at 1/2 MIC measured after 3 hrs by Annexin V-FITC/propidium iodide staining based flow cytometry (reference value: 0.06 +/- 0.01 %); format: functional
# Candida albicans [9] = test: Induction of apoptosis in Candida albicans SC5314 protoplasts assessed as early apoptotic cells at 1/2 MIC measured after 3 hrs by Annexin V-FITC/propidium iodide staining based flow cytometry (reference value: 3.47 +/- 0.26 %); format: functional
# Candida albicans [10] = test: Induction of apoptosis in Candida albicans SC5314 protoplasts assessed as viable cells at 1/2 MIC measured after 3 hrs by Annexin V-FITC/propidium iodide staining based flow cytometry (reference value: 96.3 %); format: functional
# Candida albicans [11] = test: Induction of DNA damage in Candida albicans SC5314 assessed as apoptotic cells at 1/2 MIC measured after 3 hrs by TUNEL based confocal microscopy relative to control; format: functional
# Summary of the method: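 SC5314 cells exposed to 1/2 MIC of compound, then TUNEL-labelled with fluorescent dUTP (Ex/Em 488/515 nm) and counterstained with Hoechst 33342 (Ex/Em 350/460 nm). Imaged by confocal laser scanning microscopy and scored as % TUNEL-positive nuclei against untreated control.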
# [12] = Hemolytic activity against horse erythrocytes at 4 to 125 ug/ml measured after 3 hrs by spectrophometric analysis; format: ADME, cell-based, Equus caballus, Erythrocyte; conditions: read-out: Activity
# Summary of the method: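 Horse red blood cells exposed to compound. Hemolysis read as absorbance at 450 nm and expressed as % lysis relative to 1% Triton X-100, taken as 100% hemolysis.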
# Candida albicans [13] = test: Antifungal activity against Candida albicans SC5314 assessed as effect on fungal cell death at MIC measured after 3 hrs by Muse cell analyzer relative to control; format: functional; summary of the method: as §2
# Candida albicans [14] = test: Induction of DNA damage in Candida albicans SC5314 assessed as increase in TUNEL positive nuclei at 0.125 ug/ml measured after 3 hrs by TUNEL based confocal microscopy relative to control; format: functional
# Summary of the method: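 SC5314 cells treated with 0.125 μg/mL amphotericin B, then TUNEL-labelled with fluorescent dUTP and counterstained with Hoechst 33342. Confocal microscopy scored TUNEL-positive (green) nuclei relative to untreated cells.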
Structure (SMILES),MIC (Candida albicans [1]) [µg/mL],MIC (Candida albicans [2]) [µg/mL],MFC (Candida albicans [3]) [µg/mL],MFC (Candida albicans [4]) [µg/mL],Activity (Candida albicans [5]) [%],Activity (Candida albicans [6]) [%],Activity (Candida albicans [7]) [%],Activity (Candida albicans [8]) [%],Activity (Candida albicans [9]) [%],Activity (Candida albicans [10]) [%],Activity (Candida albicans [11]),hemolysis at 3 h [12] [%],Activity (Candida albicans [13]) [%],Activity (Candida albicans [14]) [%]
O=C(Cn1nnc(/C=C/c2ccccc2)n1)N/N=C/c1ccccc1,125,125,> 125,–,–,–,–,–,–,–,–,–,–,–
O=C(Cn1nnc(/C=C/c2ccccc2)n1)N/N=C/c1ccc(Cl)cc1,64,64,> 125,–,–,–,–,–,–,–,–,–,–,–
NNC(=O)Cn1nnc(/C=C/c2ccccc2)n1,> 125,–,> 125,–,–,–,–,–,–,–,–,–,–,–
N#C/C=C/c1ccccc1 [CINNAMONITRILE],> 125,> 125,> 125,> 125,–,–,–,–,–,–,–,–,–,–
COc1ccc(/C=N/NC(=O)Cn2nnc(/C=C/c3ccccc3)n2)cc1OC,2,4,8,8,44.8,55.2,4.55,24.93,9.69,61.4,25 - 55%,10 to 40,–,–
O=C(Cn1nnc(/C=C/c2ccccc2)n1)N/N=C/c1ccccc1[N+](=O)[O-],0.5,0.5,4,4,40.4,59.6,1.98,36.34,13.37,48.3,25 - 55%,10 to 40,–,–
O/N=C/C=C/c1ccccc1,> 125,–,> 125,–,–,–,–,–,–,–,–,–,–,–
Cc1ccc(/C=N/NC(=O)Cn2nnc(/C=C/c3ccccc3)n2)cc1,16,16,16,16,55.8,44.2,3.7,15.6,10.18,71.3,25 - 55%,10 to 40,–,–
CCOC(=O)Cn1nnc(/C=C/c2ccccc2)n1,> 125,–,> 125,–,–,–,–,–,–,–,–,–,–,–
O=C(Cn1nnc(/C=C/c2ccccc2)n1)N/N=C/c1cccc([N+](=O)[O-])c1,0.25,0.5,1,1,29.6,70.4,11.7,44.65,8.23,35.3,25 - 55%,10 to 40,–,–
C(=C\c1nn[nH]n1)/c1ccccc1,> 125,–,> 125,–,–,–,–,–,–,–,–,–,–,–
O=C(Cn1nnc(/C=C/c2ccccc2)n1)N/N=C/c1ccc([N+](=O)[O-])cc1,0.125,0.5,1,1,22.8,77.2,9.8,48.3,8.21,33.8,25 - 55%,10 to 40,>75,–
O=C(Cn1nnc(/C=C/c2ccccc2)n1)N/N=C/c1ccccc1Cl,64,125,> 125,–,–,–,–,–,–,–,–,–,–,–
OC(Cn1cncn1)(Cn1cncn1)c1ccc(F)cc1F [FLUCONAZOLE],0.25,16,–,–,–,–,–,–,–,–,–,–,–,–
CCOc1ccc(/C=N/NC(=O)Cn2nnc(/C=C/c3ccccc3)n2)cc1,4,8,8,8,46.4,53.6,2.44,27.92,10.49,59.9,25 - 55%,10 to 40,–,–
C[C@@H]1[C@H](O)[C@@H](C)/C=C/C=C/C=C/C=C/C=C/C=C/C=C/[C@H](O[C@@H]2O[C@H](C)[C@@H](O)[C@H](N)[C@@H]2O)C[C@@H]2O[C@](O)(C[C@@H](O)C[C@@H](O)[C@H](O)CC[C@@H](O)C[C@@H](O)CC(=O)O[C@H]1C)C[C@H](O)[C@H]2C(=O)O [AMPHOTERICIN B],–,–,–,–,–,–,–,–,–,–,–,–,–,>90
COc1ccc(/C=N/NC(=O)Cn2nnc(/C=C/c3ccccc3)n2)cc1,8,8,8,16,52.3,47.7,1.78,23.6,13.9,60.9,25 - 55%,10 to 40,–,–

# Reference: ChEMBL document CHEMBL4342514, “Azole Based Acetohydrazide Derivatives of Cinnamaldehyde Target and Kill Candida albicans by Causing Cellular Apoptosis” (ACS Med Chem Lett, 2020)
